Data set [1] deals with T1, Glucose-dependent insulinotropic receptor (Rattus norvegicus) (UniProt Q7TQN8).
T1 sequence (whole entry): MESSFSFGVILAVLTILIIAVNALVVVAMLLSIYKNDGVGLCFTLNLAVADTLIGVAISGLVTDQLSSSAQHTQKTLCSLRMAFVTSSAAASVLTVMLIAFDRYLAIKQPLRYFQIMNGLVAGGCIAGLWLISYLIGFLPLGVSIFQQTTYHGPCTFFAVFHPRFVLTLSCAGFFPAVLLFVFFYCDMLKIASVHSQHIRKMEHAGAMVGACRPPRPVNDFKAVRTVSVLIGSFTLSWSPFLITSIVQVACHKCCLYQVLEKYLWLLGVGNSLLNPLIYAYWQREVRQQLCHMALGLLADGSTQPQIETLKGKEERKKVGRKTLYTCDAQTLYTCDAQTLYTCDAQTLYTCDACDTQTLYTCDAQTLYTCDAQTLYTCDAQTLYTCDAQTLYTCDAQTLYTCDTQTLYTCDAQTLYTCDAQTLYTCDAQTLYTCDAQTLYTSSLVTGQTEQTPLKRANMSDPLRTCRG
Kind of data set: Agonist activity at rat GPR119 by HTRF cAMP assay relative to AR231453. It counts as functional.

Data set [2] concerns the target T2, Glucose-dependent insulinotropic receptor (Rattus norvegicus, UniProt Q7TQN8).
T2 sequence (Q7TQN8 whole entry): T1 sequence (whole entry)
Kind of data set: Agonist activity at rat GPR119 by HTRF cAMP assay. In kind it is functional.

Data set [3] has as its target T3, Glucose-dependent insulinotropic receptor (Homo sapiens) (UniProt Q8TDV5).
T3 sequence (whole entry): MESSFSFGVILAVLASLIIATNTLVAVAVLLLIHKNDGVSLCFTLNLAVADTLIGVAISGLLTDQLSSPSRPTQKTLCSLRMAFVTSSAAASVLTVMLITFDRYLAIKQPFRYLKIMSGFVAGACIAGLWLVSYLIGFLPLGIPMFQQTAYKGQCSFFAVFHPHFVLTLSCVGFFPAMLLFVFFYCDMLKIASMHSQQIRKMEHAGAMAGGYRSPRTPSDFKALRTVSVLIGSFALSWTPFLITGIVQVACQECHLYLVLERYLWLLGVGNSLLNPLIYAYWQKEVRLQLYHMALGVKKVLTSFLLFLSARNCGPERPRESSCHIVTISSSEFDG
Description: Agonist activity at human GPR119 by HTRF cAMP assay relative to AR231453. It counts as functional.

In data set [4] the target is T4, Glucose-dependent insulinotropic receptor (Homo sapiens, UniProt Q8TDV5).
T4 sequence (Q8TDV5 whole entry): T3 sequence (whole entry)
Description: Agonist activity at human GPR119 by HTRF cAMP assay. In kind it is functional.

A short description of data set [5]: Half life in rat liver microsomes. It counts as ADME.
The nature of data set [6]: Half life in mouse liver microsomes. It counts as ADME.
The nature of data set [7]: Half life in human liver microsomes. In kind it is ADME.
Data set [8] has as its target T4, Glucose-dependent insulinotropic receptor. Kind of data set: Agonist activity at human GPR119 by serum shift assay. The procedure, abridged: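 HTRF cAMP read-out with cells plated overnight; growth medium swapped for fetal bovine serum-containing medium. Compounds serially diluted in DMSO, then in PBS with IBMX and 0.1% BSA to 2× concentration (1% DMSO) before addition. Potency compared with and without serum.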

Take `C[C@H](CF)OC(=O)N1CCC(O[C@H]2CC[C@H](Oc3cnc(S(C)(=O)=O)cn3)CC2)CC1`: the Emax in data set [1] worked out at 115%; in data set [3] it was 108%. Besides, the EC50 is 0.317 µM in data set [2] and 0.0368 µM in data set [4].
Consider `CS(=O)(=O)c1cnc(O[C@H]2CC[C@H](OC3CCN(C(=O)C4(C(F)(F)F)CCCC4)CC3)CC2)cn1`, for which the Emax came out at 124% in data set [1] and 95% in data set [3]. Also, the EC50 came to 0.108 µM in data set [2] and 0.0384 µM in data set [4].
For `CC(C)(C)OC(=O)N1CCC(O[C@H]2CC[C@H](Oc3ccc(S(C)(=O)=O)cc3)CC2)CC1`, in that order: 120%, 115%, 0.094 µM and 0.0161 µM.
For the molecule `Cc1nc(S(C)(=O)=O)ccc1O[C@H]1CC[C@H](OC2CCN(C(=O)OC(C)C)CC2)CC1`, the Emax in data set [1] worked out at 114%; in data set [3], 108%. Further, the values for the EC50 in data set [2] and in data set [4] were 0.089 µM and 0.011 µM, respectively.
In the same order, the values of `CS(=O)(=O)c1cnc(O[C@H]2CC[C@H](OC3CCN(C(=O)OC4CCOC4)CC3)CC2)cn1` (some centres undefined) are 109%, 105%, 1.5 µM and 0.427 µM.
As for `CC(C)(C)OC(=O)N1CCC(O[C@H]2CC[C@@H](Oc3ccc(S(C)(=O)=O)cc3)CC2)CC1`, the figures for the Emax in data set [1] and in data set [3] were 121% and 120%, respectively. Besides, the response in data set [2] was half-maximal at 1.39 µM (EC50).
Take `CS(=O)(=O)c1cnc(O[C@H]2CC[C@H](OC3CCN(C(=O)OC(CF)CF)CC3)CC2)cn1`: the half-life in data set [5], in data set [6] and in data set [7] was over 1 h each time. In addition, the Emax in data set [1] amounted to 128%; in data set [3] it was 114%. In addition, the results for the EC50 in data set [2] and in data set [4] were 0.467 µM and 0.0651 µM, respectively.
Turning to `CC(C)(C)OC(=O)N1CCC(O[C@H]2CC[C@H](Oc3ccc(S(C)(=O)=O)nn3)CC2)CC1`, the figures for the Emax in data set [1] and in data set [3] were 86% and 97%, respectively. The EC50 in data set [2] was 1.16 µM; in data set [4] it was 0.651 µM.
Turning to `CS(=O)(=O)c1cnc(O[C@H]2CC[C@H](OC3CCN(C(=O)C4(C(F)(F)F)CC4)CC3)CC2)cn1`, the figures for the Emax in data set [1] and in data set [3] were 140% and 107%, respectively. Moreover, the figures for the EC50 in data set [2] and in data set [4] were 1.38 µM and 0.107 µM, respectively.
In the case of `CC(C)(C)OC(=O)N1CCC(O[C@H]2CC[C@H](Oc3cnc(S(C)(=O)=O)cn3)CC2)CC1`, the Emax in data set [1] and in data set [3] was 110% in each case. Further, the EC50 in data set [8] was determined as 0.094 µM; in data set [2], 0.064 µM; in data set [4], 0.0059 µM.
For `C[C@@H](CF)OC(=O)N1CCC(O[C@H]2CC[C@H](Oc3cnc(S(C)(=O)=O)cn3)CC2)CC1`, the Emax in data set [1] worked out at 123%; in data set [3], 105%. In addition, the results for the EC50 in data set [2] and in data set [4] were 0.356 µM and 0.0311 µM, respectively.
Consider `CC(C)(C)OC(=O)N1CCC(O[C@H]2CC[C@H](Oc3ccc(S(C)(=O)=O)cc3F)CC2)CC1`, for which the Emax is 119% in data set [1] and 113% in data set [3]. Moreover, the EC50 in data set [8] stood at 0.227 µM; in data set [2] it was 0.061 µM; in data set [4], 0.0085 µM.
Take `CC(C)(C)OC(=O)N1CCC(OC2CCCC(Oc3ccc(S(C)(=O)=O)cc3)C2)CC1` (mixture of isomers): the EC50 in data set [4] is over 100 µM.
The same measure, in the same setting: with `CC(C)(C)OC(=O)N1CCC(OC2CCC(Oc3ccc(S(C)(=O)=O)cc3)CC2)CC1` (mixture of isomers) the figure was over 0.2 µM.
As to `Cc1nc(S(C)(=O)=O)ccc1Oc1ncnc(OC2CCN(C(=O)OC3(C)CC3)CC2)c1F`, the Emax in data set [1] worked out at 93%; in data set [3], 94%.
In the case of `CC(C)(C)OC(=O)N1CCC(O[C@H]2CC[C@H](Oc3ccc(S(C)(=O)=O)cn3)CC2)CC1`, the Emax in data set [1] worked out at 108%; in data set [3], 111%. Also, the EC50 in data set [2] turned out to be 0.11 µM; in data set [4] it was 0.047 µM.
With `CC(C)(C)OC(=O)N1CCC(O[C@H]2CC[C@H](Oc3cnc(C#N)cn3)CC2)CC1`, the results for the Emax in data set [1] and in data set [3] were 100% and 110%, respectively. The EC50 came out at 0.144 µM in data set [8], 0.0284 µM in data set [2] and 0.0083 µM in data set [4].
For the molecule `Cc1nc(O[C@H]2CC[C@H](OC3CCN(C(=O)OC(C)(C)C)CC3)CC2)ccc1C(=O)N(C)C`, the Emax in data set [1] was found to be 111%; in data set [3], 121%. The EC50 was 0.4 µM in data set [2] and 0.262 µM in data set [4].
Molecule `CS(=O)(=O)c1cnc(O[C@H]2CC[C@H](OC3CCN(CC4(F)CCCC4)CC3)CC2)cn1` gave an Emax in data set [1] of 119%. Also, the EC50 in data set [2] worked out at 0.922 µM; in data set [4] it was 0.101 µM.
`COc1c(Nc2ccc(S(C)(=O)=O)nc2C)ncnc1OC1CCN(C(=O)OC(C)C)CC1`: the Emax in data set [1] came to 89%; in data set [3], 75%.
On to `CC(C)(C)OC(=O)N1CCC(O[C@H]2CC[C@H](Oc3ccc(C#N)cc3)CC2)CC1`, for which the values for the Emax in data set [1] and in data set [3] were 106% and 116%, respectively. The EC50 in data set [8] is 0.334 µM; in data set [2], 0.045 µM; in data set [4] it was 0.0086 µM.
As for `CC(C)(C)OC(=O)N1CCC(O[C@H]2CC[C@H](Oc3ccc(S(C)(=O)=O)c(F)c3)CC2)CC1`, the Emax stood at 109% in data set [1] and 106% in data set [3]. For the same molecule, the values for the EC50 in data set [2] and in data set [4] were 0.167 µM and 0.052 µM, respectively.
In the same order, the values of `CS(=O)(=O)c1cnc(O[C@H]2CC[C@H](OC3CCN(CC(F)(F)F)CC3)CC2)cn1` are 105%, 91%, 1.96 µM and 0.776 µM.
Regarding `CC(C)OC(=O)N1CCC(O[C@H]2CC[C@H](Oc3cnc(S(C)(=O)=O)cn3)CC2)CC1`, the half-life in data set [5], in data set [6] and in data set [7] was over 1 h throughout. Further, the values for the Emax in data set [1] and in data set [3] were 120% and 110%, respectively. The EC50 in data set [8] worked out at 0.0927 µM; in data set [2], 0.119 µM; in data set [4], 0.0137 µM.
In the case of `CS(=O)(=O)c1cnc(O[C@H]2CC[C@H](OC3CCN(CC4(C(F)(F)F)CCC4)CC3)CC2)cn1`, the results for the Emax in data set [1] and in data set [3] were 99% and 96%, respectively. Besides, the EC50 is 0.08 µM in data set [2] and 0.0548 µM in data set [4].
Consider `CCC(F)(F)C(=O)N1CCC(O[C@H]2CC[C@H](Oc3cnc(S(C)(=O)=O)cn3)CC2)CC1`, for which the half-life in data set [5] was over 1 h; in data set [6], 0.05 h; in data set [7], over 1 h. The Emax in data set [1] was determined as 126%; in data set [3], 107%. The EC50 was found to be 0.0287 µM in data set [8], 0.0669 µM in data set [2] and 0.0053 µM in data set [4].
`CS(=O)(=O)c1cnc(O[C@H]2CC[C@H](OC3CCN(C(=O)Oc4ccccc4)CC3)CC2)cn1`: the Emax was determined as 104% in data set [1] and 116% in data set [3]. Besides, the EC50 in data set [2] was 0.0718 µM; in data set [4] it was 0.0096 µM.
For `CS(=O)(=O)c1cnc(O[C@H]2CC[C@H](OC3CCN(CC4(C(F)(F)F)CCCC4)CC3)CC2)cn1`, in that order: 88%, 37%, 0.101 µM and 0.0488 µM.
`CC(C)S(=O)(=O)c1cnc(O[C@H]2CC[C@H](OC3CCN(C(=O)OC(C)(C)C)CC3)CC2)cn1`: the maximum response (Emax) in data set [1] is 128%; in data set [3], 109%. Besides, the EC50 in data set [2] came to 0.054 µM; in data set [4], 0.0185 µM.
In the same order, the values of `CC(C)OC(=O)N1CCC(O[C@H]2CC[C@H](Oc3ccc(S(C)(=O)=O)nc3)CC2)CC1` are 125%, 101%, 0.201 µM and 0.013 µM.
Regarding `CC1(OC(=O)N2CCC(O[C@H]3CC[C@H](Oc4cnc(S(C)(=O)=O)cn4)CC3)CC2)CC1`, the Emax in data set [1] amounted to 123%; in data set [3], 118%. Also, the EC50 came out at 0.138 µM in data set [2] and 0.0259 µM in data set [4].
Take `CS(=O)(=O)c1cnc(O[C@H]2CC[C@H](OC3CCN(CC4(C(F)(F)F)CC4)CC3)CC2)cn1`: the values for the half-life in data set [5], in data set [6] and in data set [7] were over 1 h, 0.617 h and 0.35 h, respectively. The Emax in data set [1] is 124%; in data set [3] it was 116%. For the same molecule, the EC50 worked out at 0.163 µM in data set [2] and 0.0626 µM in data set [4].

For the origin of these results see ChEMBL document CHEMBL3596131, “Discovery of a novel trans-1,4-dioxycyclohexane GPR119 agonist series” (Bioorg Med Chem Lett, 2015).
